Columns and labels:
[1] = target: T1, Glucocorticoid receptor (Rattus norvegicus) (UniProt P06536)
T1 sequence (whole entry): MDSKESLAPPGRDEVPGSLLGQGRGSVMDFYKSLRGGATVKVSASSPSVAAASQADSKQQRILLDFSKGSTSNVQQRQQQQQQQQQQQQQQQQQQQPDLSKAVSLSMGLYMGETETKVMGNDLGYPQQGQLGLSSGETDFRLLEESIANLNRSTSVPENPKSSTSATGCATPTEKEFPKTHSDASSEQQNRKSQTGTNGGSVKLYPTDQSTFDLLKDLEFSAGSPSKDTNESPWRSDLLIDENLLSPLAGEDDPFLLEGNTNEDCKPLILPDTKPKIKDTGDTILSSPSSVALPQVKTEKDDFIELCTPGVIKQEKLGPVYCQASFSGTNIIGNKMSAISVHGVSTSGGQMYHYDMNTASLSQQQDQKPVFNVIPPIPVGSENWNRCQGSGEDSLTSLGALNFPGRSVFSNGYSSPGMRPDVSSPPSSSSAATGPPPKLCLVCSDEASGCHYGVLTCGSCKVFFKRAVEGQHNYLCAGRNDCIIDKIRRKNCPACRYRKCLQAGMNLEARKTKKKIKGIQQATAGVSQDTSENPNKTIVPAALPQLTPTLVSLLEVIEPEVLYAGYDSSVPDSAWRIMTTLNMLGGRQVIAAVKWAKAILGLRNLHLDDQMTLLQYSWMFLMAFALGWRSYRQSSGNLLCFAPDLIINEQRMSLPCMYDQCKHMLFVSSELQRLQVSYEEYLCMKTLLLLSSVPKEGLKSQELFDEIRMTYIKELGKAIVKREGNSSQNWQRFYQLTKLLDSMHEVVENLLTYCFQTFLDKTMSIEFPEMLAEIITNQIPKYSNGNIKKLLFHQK

[2] = target: T2, Androgen receptor (Rattus norvegicus) (UniProt P15207); assay: Binding affinity to Steroid Hormone Receptor was determined using [6,7-3H] R 1881 as radioligand; conditions: tested as the 3H-labelled form
T2 sequence (whole entry): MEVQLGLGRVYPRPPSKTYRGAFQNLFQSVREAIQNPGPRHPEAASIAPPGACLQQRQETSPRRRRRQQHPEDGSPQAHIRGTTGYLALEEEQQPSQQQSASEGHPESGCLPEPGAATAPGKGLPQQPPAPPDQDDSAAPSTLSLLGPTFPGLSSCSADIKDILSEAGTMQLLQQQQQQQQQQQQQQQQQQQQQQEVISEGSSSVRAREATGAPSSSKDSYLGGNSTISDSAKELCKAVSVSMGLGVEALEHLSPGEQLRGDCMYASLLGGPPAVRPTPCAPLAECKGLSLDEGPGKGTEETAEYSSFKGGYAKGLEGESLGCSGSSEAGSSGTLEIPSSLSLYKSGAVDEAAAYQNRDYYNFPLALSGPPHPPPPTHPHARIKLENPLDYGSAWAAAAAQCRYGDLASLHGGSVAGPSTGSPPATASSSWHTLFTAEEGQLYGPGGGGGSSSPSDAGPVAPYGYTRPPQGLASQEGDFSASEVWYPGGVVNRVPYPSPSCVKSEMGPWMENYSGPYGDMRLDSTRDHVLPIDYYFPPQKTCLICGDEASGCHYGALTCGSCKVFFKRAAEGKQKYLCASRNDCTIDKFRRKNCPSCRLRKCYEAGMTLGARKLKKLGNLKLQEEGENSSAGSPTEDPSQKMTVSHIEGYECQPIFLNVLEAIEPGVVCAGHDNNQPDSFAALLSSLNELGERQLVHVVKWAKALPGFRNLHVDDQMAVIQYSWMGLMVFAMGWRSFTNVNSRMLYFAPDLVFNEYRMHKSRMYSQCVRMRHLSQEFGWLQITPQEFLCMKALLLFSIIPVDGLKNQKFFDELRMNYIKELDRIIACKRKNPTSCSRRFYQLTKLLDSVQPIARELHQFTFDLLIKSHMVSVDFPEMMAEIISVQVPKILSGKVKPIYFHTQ
Procedure, shortened: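 Prostate was taken from male Sprague–Dawley rats (140–160 g) castrated 24 h before and homogenized 1/5 (w/v). Cytosol was incubated with 2.5 nM [3H]R 1881 for 2 h at 0 °C with 0–2500 nM unlabeled competitor. Free ligand was removed with DCC (0.625% dextran–1.25% charcoal, 10 min, 0–4 °C, 800g spin). RBA is relative to testosterone = 100. Values are means of ≥3 experiments (SEM) or of two.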

[3] = target: T3, Estrogen receptor (Mus musculus) (UniProt O08537+P19785); assay: Binding affinity to Steroid Hormone Receptor was determined using [6,7-3H]estradiol as radioligand; format: protein assay; conditions: tested as the 3H-labelled form
T3 sequence (O08537 whole entry, looked up): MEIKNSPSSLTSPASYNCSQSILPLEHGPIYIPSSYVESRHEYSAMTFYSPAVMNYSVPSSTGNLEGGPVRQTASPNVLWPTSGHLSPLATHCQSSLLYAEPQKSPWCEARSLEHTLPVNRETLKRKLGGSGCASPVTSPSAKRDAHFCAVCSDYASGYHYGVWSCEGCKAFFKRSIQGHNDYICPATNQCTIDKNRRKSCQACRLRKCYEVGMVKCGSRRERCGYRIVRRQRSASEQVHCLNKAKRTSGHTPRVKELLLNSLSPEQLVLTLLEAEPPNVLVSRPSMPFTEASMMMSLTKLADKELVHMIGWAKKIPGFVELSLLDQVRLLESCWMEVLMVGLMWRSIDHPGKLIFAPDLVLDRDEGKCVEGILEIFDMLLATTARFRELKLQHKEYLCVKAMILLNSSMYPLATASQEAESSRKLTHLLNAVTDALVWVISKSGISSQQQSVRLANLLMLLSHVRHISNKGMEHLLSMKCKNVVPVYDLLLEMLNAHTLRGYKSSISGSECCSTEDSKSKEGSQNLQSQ
T3 sequence (P19785 whole entry, looked up): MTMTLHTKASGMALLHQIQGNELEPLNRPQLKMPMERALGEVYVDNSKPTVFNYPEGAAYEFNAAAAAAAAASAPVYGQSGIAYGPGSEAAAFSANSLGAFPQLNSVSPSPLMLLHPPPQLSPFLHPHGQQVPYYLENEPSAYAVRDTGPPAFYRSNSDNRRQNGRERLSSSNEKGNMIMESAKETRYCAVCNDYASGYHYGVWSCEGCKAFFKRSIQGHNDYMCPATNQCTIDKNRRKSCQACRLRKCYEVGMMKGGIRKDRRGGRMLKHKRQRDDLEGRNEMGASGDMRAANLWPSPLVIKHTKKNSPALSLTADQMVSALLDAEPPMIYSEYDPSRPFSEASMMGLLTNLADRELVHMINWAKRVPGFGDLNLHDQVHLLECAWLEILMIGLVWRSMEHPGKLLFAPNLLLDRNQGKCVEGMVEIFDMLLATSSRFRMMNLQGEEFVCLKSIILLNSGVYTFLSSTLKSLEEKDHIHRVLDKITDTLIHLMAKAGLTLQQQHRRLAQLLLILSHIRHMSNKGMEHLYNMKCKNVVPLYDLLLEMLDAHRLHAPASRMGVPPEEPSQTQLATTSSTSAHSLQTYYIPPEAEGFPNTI
Procedure, shortened: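 Uteri came from 18-day-old female Swiss mice and were homogenized 1/50 (w/v). Uterine cytosol was labeled with 5 nM [3H]estradiol for 2 h at 0 °C with 0–2500 nM competing steroid. Bound radioactivity was measured after dextran-coated charcoal treatment and an 800g centrifugation. The 50%-inhibition concentrations gave RBA × 100 relative to estradiol (100). Results are means of ≥3 or two experiments.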

[4] = target: T4, Progesterone receptor (Oryctolagus cuniculus) (UniProt P06186); assay: Binding affinity to Steroid Hormone Receptor was determined using [6,7-3H]R5020 as radioligand
T4 sequence (whole entry): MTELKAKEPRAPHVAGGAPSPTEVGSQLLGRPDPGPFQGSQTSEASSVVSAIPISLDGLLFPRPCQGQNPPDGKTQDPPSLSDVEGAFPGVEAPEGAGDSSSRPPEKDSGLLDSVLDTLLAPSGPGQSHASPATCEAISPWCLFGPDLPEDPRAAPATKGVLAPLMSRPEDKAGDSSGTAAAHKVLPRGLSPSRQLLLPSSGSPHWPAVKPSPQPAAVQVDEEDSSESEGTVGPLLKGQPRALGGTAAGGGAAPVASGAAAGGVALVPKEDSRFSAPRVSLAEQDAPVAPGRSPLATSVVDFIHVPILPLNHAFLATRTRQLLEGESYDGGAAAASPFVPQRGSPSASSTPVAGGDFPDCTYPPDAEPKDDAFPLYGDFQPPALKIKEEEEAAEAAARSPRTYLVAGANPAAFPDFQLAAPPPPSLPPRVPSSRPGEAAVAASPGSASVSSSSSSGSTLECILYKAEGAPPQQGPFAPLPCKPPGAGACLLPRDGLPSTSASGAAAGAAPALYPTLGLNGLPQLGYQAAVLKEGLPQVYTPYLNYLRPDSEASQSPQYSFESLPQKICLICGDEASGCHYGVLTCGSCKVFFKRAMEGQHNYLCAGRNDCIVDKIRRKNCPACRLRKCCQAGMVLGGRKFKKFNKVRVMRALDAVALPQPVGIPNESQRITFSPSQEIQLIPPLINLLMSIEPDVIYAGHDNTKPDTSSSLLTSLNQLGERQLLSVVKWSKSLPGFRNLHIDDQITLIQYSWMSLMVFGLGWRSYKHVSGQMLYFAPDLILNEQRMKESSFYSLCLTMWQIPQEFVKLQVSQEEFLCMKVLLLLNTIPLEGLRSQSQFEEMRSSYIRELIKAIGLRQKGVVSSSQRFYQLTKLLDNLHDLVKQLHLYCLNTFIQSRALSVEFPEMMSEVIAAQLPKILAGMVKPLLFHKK
Procedure, shortened: (§1)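 Uteri from estrogen-primed female New Zealand rabbits (1 kg, 50–55 days old) homogenised 1/50 in 10 mM Tris-HCl pH 7.4, 0.25 M sucrose. Cytosol spun at 105000g for 60 min at 4 °C, then incubated with 2.5 nM [3H]R 5020 for 24 h at 0 °C with 0–2500 nM competitor. Bound ligand taken by dextran-charcoal. RBA taken relative to progesterone.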

[5] = target: T4, Progesterone receptor (Oryctolagus cuniculus); assay: Relative binding affinity for Progesterone receptor of rabbit uterus cytosol, displacement of [3H]R5020 over 24 hr at 0C
Procedure, shortened: as §1

[6] = target: T2, Androgen receptor (Rattus norvegicus); assay: Relative binding affinity for androgen receptor of rat prostate cytosol, displacement of [3H]R-1881 over 2 hr at 0C
Procedure, shortened: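 Prostate from male Sprague–Dawley rats (140–160 g) castrated 24 h earlier, homogenised 1/5 w/v. Cytosol incubated with 2.5 nM [3H]R 1881 for 2 h at 0 °C with 0–2500 nM competitor. […] by dextran-coated charcoal (10 min, 0–4 °C; 800g). RBA is the ratio of 50%-displacing concentrations × 100, relative to testosterone.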

[7] = target: T1, Glucocorticoid receptor (Rattus norvegicus); assay: Relative binding affinity for glucocorticoid receptor of rat liver cytosol, displacement of [3H]dexamethasone over 4 hr at 0C
Procedure, shortened: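 Rats (male Sprague–Dawley, 140–160 g) adrenalectomized 4–7 days earlier. Perfused liver homogenised 1/10 in Tris-sucrose buffer and spun at 105000g for 60 min at 4 °C. Cytosol incubated with 5 nM [3H]dexamethasone for 4 h at 0 °C with 0–2500 nM competitor. Dextran-charcoal separation used. RBA relative to dexamethasone = 100.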

[8] = target: T5, Mineralocorticoid receptor (Rattus norvegicus) (UniProt P22199); assay: Relative binding affinity for mineralocorticoid receptor of rat kidney homogenates, displacement of [3H]aldosterone over 30 min at 25 degree C
T5 sequence (whole entry): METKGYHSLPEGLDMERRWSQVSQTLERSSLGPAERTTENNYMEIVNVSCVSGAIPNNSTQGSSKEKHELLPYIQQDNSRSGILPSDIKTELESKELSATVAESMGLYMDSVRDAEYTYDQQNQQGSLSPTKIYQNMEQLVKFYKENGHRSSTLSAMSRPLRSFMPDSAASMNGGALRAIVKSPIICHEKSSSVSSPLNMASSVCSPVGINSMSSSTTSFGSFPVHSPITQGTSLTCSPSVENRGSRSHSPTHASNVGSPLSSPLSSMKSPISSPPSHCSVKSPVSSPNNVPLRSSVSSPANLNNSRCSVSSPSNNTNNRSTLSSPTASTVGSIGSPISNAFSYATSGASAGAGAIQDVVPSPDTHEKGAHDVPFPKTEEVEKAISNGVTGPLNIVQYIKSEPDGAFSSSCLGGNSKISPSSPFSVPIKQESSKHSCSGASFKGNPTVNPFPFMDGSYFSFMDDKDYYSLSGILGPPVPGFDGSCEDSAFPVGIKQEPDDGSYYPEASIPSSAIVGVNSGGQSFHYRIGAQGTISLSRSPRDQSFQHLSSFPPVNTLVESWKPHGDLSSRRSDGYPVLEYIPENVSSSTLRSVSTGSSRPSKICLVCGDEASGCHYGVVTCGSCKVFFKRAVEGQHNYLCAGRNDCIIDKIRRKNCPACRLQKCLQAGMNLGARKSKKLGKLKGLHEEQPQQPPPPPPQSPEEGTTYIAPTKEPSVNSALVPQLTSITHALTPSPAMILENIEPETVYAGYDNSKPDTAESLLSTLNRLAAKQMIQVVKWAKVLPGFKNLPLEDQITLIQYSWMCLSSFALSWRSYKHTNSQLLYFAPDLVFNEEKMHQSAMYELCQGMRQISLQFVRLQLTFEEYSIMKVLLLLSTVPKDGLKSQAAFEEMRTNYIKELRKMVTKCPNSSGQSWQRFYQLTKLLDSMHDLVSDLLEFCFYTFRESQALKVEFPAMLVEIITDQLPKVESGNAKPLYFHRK
Procedure, shortened: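 Perfused kidneys from adrenalectomized (4–7 days) male Sprague–Dawley rats homogenised 1/3 in Krebs-Ringer phosphate buffer. Homogenate incubated with 2.5 nM [3H]aldosterone for 30 min at 25 °C with 0–2500 nM competitor, then centrifuged at 800g for 10 min at 0 °C. Bound ligand measured by dextran-charcoal. RBA relative to aldosterone = 100.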

[9] = target: T3, Estrogen receptor (Mus musculus); assay: Relative binding affinity for Estrogen receptor of mouse uterus cytosol, displacement of [3H]estradiol over 2 hr at 0C; format: protein assay
Procedure, shortened: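 Cytosol from uteri of 18-day-old female Swiss mice (homogenised 1/50 w/v), incubated with 5 nM [3H]estradiol for 2 h at 0 °C with 0–2500 nM unlabeled competitor. Bound ligand separated by dextran-coated charcoal, 10 min at 0–4 °C, then centrifuged at 800g. RBA = (50%-displacing concentration of unlabeled estradiol / that of competitor) × 100. Mean of ≥3 experiments or 2 concordant.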

[10] = target: T5, Mineralocorticoid receptor (Rattus norvegicus); assay: Binding affinity to Steroid Hormone Receptor was determined using [1,2-3 H]aldosterone as radioligand
Procedure, shortened: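 Rats were male Sprague–Dawley, 140–160 g, adrenalectomized 4–7 days. Perfused kidney was homogenized 1/3 (w/v) in Krebs-Ringer phosphate buffer. Homogenate was incubated with 2.5 nM [3H]aldosterone for 30 min at 25 °C with 0–2500 nM competitor, then spun at 800g for 10 min at 0 °C. Bound ligand was separated by dextran-coated charcoal. RBA = 100 × ratio of the 50%-displacing concentrations, with aldosterone set at 100.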

| SMILES | RBA [5] | RBA [6] | RBA [7] | RBA [8] | RBA [9] | other results |
| --- | --- | --- | --- | --- | --- | --- |
| C[C@@H]1C[C@H]2[C@@H]3CCC4=CC(=O)C=C[C@]4(C)[C@@]3(F)[C@@H](O)C[C@]2(C)[C@@]1(O)C(=O)CO | – | – | – | – | – | Specific activity [1]: 26 Ci mM-1 |
| CC12CCC(=O)C=C1CCC1C2C2CC3(C(O)O2)C(C(=O)CO)CCC13 (stereo not given) | – | – | – | – | – | Specific activity [2]: 53 Ci mM-1 |
| CCC(=O)[C@@]1(C)CC[C@H]2[C@@H]3CCC4=CC(=O)CCC4=C3CCC21C (stereo not given in full) | – | – | – | – | – | Specific activity [3]: 57 Ci mM-1 |
| C[C@]1(O)CC[C@H]2[C@@H]3CCC4=CC(=O)CCC4=C3C=C[C@@]21C | – | – | – | – | – | Specific activity [4]: 56 Ci mM-1 |
| CC12CCC(=O)C=C1CCC1C2CCC2(C)C1C[C@H]([Se]c1ccccc1)C2O (stereo not given in full) | < 0.1 | 1.9 | < 0.1 | < 0.1 | < 0.1 | – |
| CC(=O)[C@@]1([Se]c2ccccc2)CCC2C3CCC4=CC(=O)CCC4(C)C3CCC21C (stereo not given in full) | 2.1 | < 0.1 | < 0.1 | 0.23 | < 0.1 | – |
| CC12CCC(=O)C=C1CCC1C2CCC2(C)C1CC[C@@H]2C(=O)C[Se]c1ccccc1 (stereo not given in full) | 59 | 1.7 | 0.6 | 2.1 | < 0.1 | – |
| CC12CCC(=O)C=C1CCC1C2CCC2(C)C1C[C@@H]([Se]c1ccccc1)C2O (stereo not given in full) | 0.8 | 0.33 | 0.23 | 0.15 | < 0.1 | – |
| C[C@]12CC[C@@H]3c4ccc(O)cc4CC[C@H]3[C@@H]1CC[C@@H]2O | – | – | – | – | – | Specific activity [10]: 50 Ci mM-1 |

From ChEMBL document CHEMBL1121469, “Synthesis and biochemical screening of phenylselenium-substituted steroid hormones” (J Med Chem, 1980)
